Tests used:
Cryptococcus neoformans [1] = experiment: Antifungal activity against Cryptococcus neoformans VM-MCMMPI assessed as reduction in cell viability at 26 uM after 6 to 72 hrs by MTT assay; format: functional
Outline: (§1)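 Time-kill setup: colonies from two 48 h, 35°C SDA passages were suspended in saline to 70% transmittance at 530 nm. They were then diluted to 1-5 x10^3 cells/mL in RPMI with L-glutamine buffered to pH 7.0 with 0.165 M MOPS. Plates were incubated at 35°C for 0-72 h, then MTT (5.0 mg/mL) was added for 3 h. After isopropanol, absorbance was read at 490 nm. Drug-free controls were included, results were confirmed by SDA colony counts, and assays were run in triplicate.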

Cryptococcus neoformans [2] = experiment: Antifungal activity against Cryptococcus neoformans ATCC 24067 assessed as reduction in cell viability at 26 uM after 6 to 72 hrs by MTT assay; format: functional; outline: as §1
[3] = Selectivity index, ratio of IC50 for C57BL/6 mouse peritoneal macrophages to MIC for Cryptococcus gattii ATCC 24065
Cryptococcus neoformans [4] = experiment: Antifungal activity against Cryptococcus neoformans WP assessed as reduction in cell viability at 26 uM after 6 to 72 hrs by MTT assay; format: functional; outline: as §1
Cryptococcus neoformans [5] = experiment: Antifungal activity against Cryptococcus neoformans 28JF assessed as reduction in cell viability at 3.9 uM after 6 to 72 hrs by MTT assay; format: functional
[6] = tested on: Cryptococcus gattii species complex; experiment: Antifungal activity against Cryptococcus gattii ICB181 assessed as reduction in cell viability at 3.9 uM after 6 to 72 hrs by MTT assay; format: functional, Cryptococcus bacillisporus
[7] = tested on: Cryptococcus gattii species complex; experiment: Antifungal activity against Cryptococcus gattii 547/OTTI-97-PI-10 assessed as reduction in cell viability at 3.9 uM after 6 to 72 hrs by MTT assay; format: functional, Cryptococcus bacillisporus
[8] = tested on: Cryptococcus gattii species complex; experiment: Antifungal activity against Cryptococcus gattii L28/02 assessed as reduction in cell viability at 3.9 uM after 6 to 72 hrs by MTT assay; format: functional, Cryptococcus bacillisporus
[9] = tested on: Cryptococcus gattii species complex; experiment: Antifungal activity against Cryptococcus gattii 1913ER assessed as reduction in cell viability at 3.9 uM after 6 to 72 hrs by MTT assay; format: functional, Cryptococcus bacillisporus
Cryptococcus neoformans [10] = experiment: Antifungal activity against Cryptococcus neoformans CN31 assessed as reduction in cell viability at 3.9 uM after 6 to 72 hrs by MTT assay; format: functional
[11] = tested on: Cryptococcus gattii species complex; experiment: Antifungal activity against Cryptococcus gattii 135L/03 assessed as reduction in cell viability at 3.9 uM after 6 to 72 hrs by MTT assay; format: functional, Cryptococcus bacillisporus
[12] = tested on: Cryptococcus gattii species complex; experiment: Antifungal activity against Cryptococcus gattii L27/01 assessed as reduction in cell viability at 3.9 uM after 6 to 72 hrs by MTT assay; format: functional, Cryptococcus bacillisporus
Cryptococcus gattii = experiment: Antifungal activity against Cryptococcus gattii ATCC 24065 assessed as reduction in cell viability at 3.9 uM after 6 to 72 hrs by MTT assay
Cryptococcus neoformans [13] = experiment: Antifungal activity against Cryptococcus neoformans ATCC 24067 assessed as reduction in cell viability at 3.9 uM after 6 to 72 hrs by MTT assay; format: functional
[14] = tested on: Cryptococcus bacillisporus; experiment: Antifungal activity against Cryptococcus gattii ATCC 32608 assessed as reduction in cell viability at 3.9 uM after 6 to 72 hrs by MTT assay; format: functional
Cryptococcus neoformans [15] = experiment: Antifungal activity against Cryptococcus neoformans ATCC 28957 assessed as reduction in cell viability at 3.9 uM after 6 to 72 hrs by MTT assay; format: functional
Cryptococcus neoformans [16] = experiment: Antifungal activity against Cryptococcus neoformans 96806 assessed as reduction in cell viability at 3.9 uM after 6 to 72 hrs by MTT assay; format: functional
[17] = tested on: Cryptococcus gattii species complex; experiment: Antifungal activity against Cryptococcus gattii 23/10993 assessed as reduction in cell viability at 3.9 uM after 6 to 72 hrs by MTT assay; format: functional, Cryptococcus bacillisporus
Cryptococcus neoformans [18] = experiment: Antifungal activity against Cryptococcus neoformans 27JF assessed as reduction in cell viability at 3.9 uM after 6 to 72 hrs by MTT assay; format: functional
[19] = tested on: Cryptococcus gattii species complex; experiment: Antifungal activity against Cryptococcus gattii 196L/03 assessed as reduction in cell viability at 3.9 uM after 6 to 72 hrs by MTT assay; format: functional, Cryptococcus bacillisporus
Cryptococcus neoformans [20] = experiment: Antifungal activity against Cryptococcus neoformans F10 assessed as reduction in cell viability at 3.9 uM after 6 to 72 hrs by MTT assay; format: functional
Cryptococcus neoformans [21] = experiment: Antifungal activity against Cryptococcus neoformans ATCC 62066 assessed as reduction in cell viability at 3.9 uM after 6 to 72 hrs by MTT assay; format: functional
[22] = tested on: Cryptococcus gattii species complex; experiment: Antifungal activity against Cryptococcus gattii 196L/03 assessed as reduction in cell viability at 1.9 uM after 6 to 72 hrs by MTT assay; format: functional, Cryptococcus bacillisporus
[23] = tested on: Cryptococcus gattii species complex; experiment: Antifungal activity against Cryptococcus gattii 547/OTTI-97-PI-10 assessed as reduction in cell viability at 1.9 uM after 6 to 72 hrs by MTT assay; format: functional, Cryptococcus bacillisporus
[24] = tested on: Cryptococcus gattii species complex; experiment: Antifungal activity against Cryptococcus gattii ICB181 assessed as reduction in cell viability at 1.9 uM after 6 to 72 hrs by MTT assay; format: functional, Cryptococcus bacillisporus
[25] = tested on: Cryptococcus gattii species complex; experiment: Antifungal activity against Cryptococcus gattii L24/01 assessed as reduction in cell viability at 1.9 uM after 6 to 72 hrs by MTT assay; format: functional, Cryptococcus bacillisporus
[26] = tested on: Cryptococcus gattii species complex; experiment: Antifungal activity against Cryptococcus gattii 135L/03 assessed as reduction in cell viability at 1.9 uM after 6 to 72 hrs by MTT assay; format: functional, Cryptococcus bacillisporus
Cryptococcus neoformans [27] = experiment: Antifungal activity against Cryptococcus neoformans VM-MCMMPI assessed as reduction in cell viability at 1.9 uM after 6 to 72 hrs by MTT assay; format: functional
Cryptococcus neoformans [28] = experiment: Antifungal activity against Cryptococcus neoformans CN31 assessed as reduction in cell viability at 1.9 uM after 6 to 72 hrs by MTT assay; format: functional
[29] = tested on: Cryptococcus gattii species complex; experiment: Antifungal activity against Cryptococcus gattii L27/01 assessed as reduction in cell viability at 1.9 uM after 6 to 72 hrs by MTT assay; format: functional, Cryptococcus bacillisporus
Cryptococcus neoformans [30] = experiment: Post-antifungal activity against Cryptococcus neoformans CN31 assessed as organism required time to achieve cell population of 10^4 cells/ml at 0.05 uM treated for 1 hr by MTT assay; format: functional
[31] = tested on: Cryptococcus gattii species complex; experiment: Antifungal activity against Cryptococcus gattii L27/01 assessed as reduction in cell viability at 0.12 uM after 6 to 72 hrs by MTT assay; format: functional, Cryptococcus bacillisporus
[32] = tested on: Cryptococcus gattii species complex; experiment: Antifungal activity against Cryptococcus gattii 196L/03 assessed as reduction in cell viability at 0.12 uM after 6 to 72 hrs by MTT assay; format: functional, Cryptococcus bacillisporus
[33] = tested on: Cryptococcus gattii species complex; experiment: Post-antifungal activity against Cryptococcus gattii L27/01 assessed as organism required time to achieve cell population of 10^4 cells/ml at 0.11 uM treated for 1 hr by MTT assay; format: functional, Cryptococcus bacillisporus
Cryptococcus neoformans [34] = experiment: Antifungal activity against Cryptococcus neoformans ATCC 62066 assessed as reduction in cell viability at 0.9 uM after 6 to 72 hrs by MTT assay; format: functional
Cryptococcus neoformans [35] = experiment: Antifungal activity against Cryptococcus neoformans 27JF assessed as reduction in cell viability at 0.9 uM after 6 to 72 hrs by MTT assay; format: functional
Cryptococcus neoformans [36] = experiment: Antifungal activity against Cryptococcus neoformans VM-MCMMPI assessed as reduction in cell viability at 0.9 uM after 6 to 72 hrs by MTT assay; format: functional

| SMILES | Ratio [3] | Activity (Cryptococcus neoformans [5]) [%] | Activity [6] [%] | Activity [7] [%] | Activity [8] [%] | Activity [9] [%] | Activity (Cryptococcus neoformans [10]) [%] | Activity [11] [%] | Activity [12] [%] | Activity (Cryptococcus gattii) [%] | Activity (Cryptococcus neoformans [13]) [%] | Activity [14] [%] | Activity (Cryptococcus neoformans [15]) [%] | Activity (Cryptococcus neoformans [16]) [%] | Activity [17] [%] | Activity (Cryptococcus neoformans [18]) [%] | Activity [19] [%] | Activity (Cryptococcus neoformans [20]) [%] | Activity (Cryptococcus neoformans [21]) [%] | Activity [22] [%] | also measured |
| --- | --- | --- | --- | --- | --- | --- | --- | --- | --- | --- | --- | --- | --- | --- | --- | --- | --- | --- | --- | --- | --- |
| OC(Cn1cncn1)(Cn1cncn1)c1ccc(F)cc1F [FLUCONAZOLE] | 7.87 | – | – | – | – | – | – | – | – | – | – | – | – | – | – | – | – | – | – | – | Activity (Cryptococcus neoformans [1]): 80%; Activity (Cryptococcus neoformans [2]): 80%; Activity (Cryptococcus neoformans [4]): 80% |
| COc1ccc(-c2csc(N/N=C/C3CCCCC3)n2)cc1 | 25.64 | 80 | 80 | 80 | 80 | 80 | 80 | 80 | 80 | 80 | 80 | 80 | 80 | 80 | 80 | 80 | 80 | 80 | 80 | – | – |
| C(=N\Nc1nc(-c2ccccc2)cs1)/C1CCCCC1 | – | – | – | – | – | – | – | – | – | – | – | – | – | – | – | – | – | – | – | 90 | Activity [23]: 90%; Activity [24]: 90%; Activity [25]: 90%; Activity [26]: 90%; Activity (Cryptococcus neoformans [27]): 90%; Activity (Cryptococcus neoformans [28]): 90%; Activity [29]: 90% |
| C[C@@H]1[C@H](O)[C@@H](C)/C=C/C=C/C=C/C=C/C=C/C=C/C=C/[C@H](O[C@@H]2O[C@H](C)[C@@H](O)[C@H](N)[C@@H]2O)C[C@@H]2O[C@](O)(C[C@@H](O)C[C@@H](O)[C@H](O)CC[C@@H](O)C[C@@H](O)CC(=O)O[C@H]1C)C[C@H](O)[C@H]2C(=O)O [AMPHOTERICIN B] | – | – | – | – | – | – | – | – | – | – | – | – | – | – | – | – | – | – | – | – | Time (Cryptococcus neoformans [30]): 2.75 h; Activity [31]: 90%; Activity [32]: 90%; Time [33]: 2.65 h |
| COc1ccc(-c2csc(N/N=C(\C)CCO)n2)cc1 | – | – | – | – | – | – | – | – | – | – | – | – | – | – | – | – | – | – | – | 90 | Activity [23]: 90%; Activity [24]: 90%; Activity [25]: 90%; Activity (Cryptococcus neoformans [34]): 90%; Activity [26]: 90%; Activity (Cryptococcus neoformans [35]): 90%; Activity (Cryptococcus neoformans [36]): 90%; Activity [29]: 90% |
| c1ccc(-c2csc(NN=C3CCCC3)n2)cc1 | – | 80 | 80 | 80 | 80 | 80 | 80 | 80 | 80 | 80 | 80 | 80 | 80 | 80 | 80 | 80 | 80 | 80 | 80 | – | – |

From ChEMBL document CHEMBL3616437, “Thiazole compounds with activity against Cryptococcus gattii and Cryptococcus neoformans in vitro” (Eur J Med Chem, 2015)
